# Experimental data of several laboratories.
# Compare with care: the assays were run in different laboratories.
# Target: Cyclin-G-associated kinase (GAK, Homo sapiens, UniProt O14976)
# Sequence (O14976 1-1311, as in one of the studies): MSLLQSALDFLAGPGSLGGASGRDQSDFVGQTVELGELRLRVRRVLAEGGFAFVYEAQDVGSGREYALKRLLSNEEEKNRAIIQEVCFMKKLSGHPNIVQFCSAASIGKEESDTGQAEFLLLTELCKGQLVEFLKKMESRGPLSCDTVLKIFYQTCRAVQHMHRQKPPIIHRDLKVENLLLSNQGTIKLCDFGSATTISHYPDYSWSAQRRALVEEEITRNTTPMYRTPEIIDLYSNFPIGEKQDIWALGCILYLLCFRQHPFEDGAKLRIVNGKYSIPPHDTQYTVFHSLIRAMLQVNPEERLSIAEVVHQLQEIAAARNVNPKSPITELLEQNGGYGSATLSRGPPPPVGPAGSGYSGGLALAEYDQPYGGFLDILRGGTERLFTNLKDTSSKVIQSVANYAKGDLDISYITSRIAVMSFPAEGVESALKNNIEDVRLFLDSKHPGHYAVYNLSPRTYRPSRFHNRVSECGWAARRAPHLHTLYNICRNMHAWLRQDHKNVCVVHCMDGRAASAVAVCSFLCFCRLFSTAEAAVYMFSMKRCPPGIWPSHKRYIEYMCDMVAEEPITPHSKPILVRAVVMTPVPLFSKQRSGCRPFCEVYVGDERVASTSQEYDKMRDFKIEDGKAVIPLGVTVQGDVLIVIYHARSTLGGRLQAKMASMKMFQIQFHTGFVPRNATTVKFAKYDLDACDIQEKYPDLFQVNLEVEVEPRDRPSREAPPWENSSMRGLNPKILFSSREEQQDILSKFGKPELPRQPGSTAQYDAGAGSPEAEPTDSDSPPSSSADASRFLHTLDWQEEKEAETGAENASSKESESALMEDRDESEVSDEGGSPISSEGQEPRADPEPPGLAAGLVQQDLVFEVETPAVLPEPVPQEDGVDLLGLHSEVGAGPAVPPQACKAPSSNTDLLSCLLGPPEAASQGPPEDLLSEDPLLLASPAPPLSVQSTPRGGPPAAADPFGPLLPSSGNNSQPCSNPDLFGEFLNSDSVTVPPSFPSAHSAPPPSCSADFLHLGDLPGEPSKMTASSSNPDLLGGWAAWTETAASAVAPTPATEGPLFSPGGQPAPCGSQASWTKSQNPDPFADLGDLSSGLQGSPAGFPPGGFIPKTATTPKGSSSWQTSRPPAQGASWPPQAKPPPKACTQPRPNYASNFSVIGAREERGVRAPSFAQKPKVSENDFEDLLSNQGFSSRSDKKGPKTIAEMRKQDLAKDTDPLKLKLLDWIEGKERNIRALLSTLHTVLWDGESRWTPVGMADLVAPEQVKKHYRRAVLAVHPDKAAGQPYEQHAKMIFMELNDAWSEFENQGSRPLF
Structure (SMILES),effect on,action,technique,tested at,quantity,value
CO[C@@H]1[C@H](N(C)C(=O)c2ccccc2)C[C@H]2O[C@]1(C)n1c3ccccc3c3c4c(c5c6ccccc6n2c5c31)C(=O)NC4,enzyme activity,inhibitor,,1 µM,inhibition,74%
CN1CCN(C(=O)c2ccc(NC(=O)Nc3ccc(N(C)c4ccnc(Nc5ccc(CS(C)(=O)=O)cc5)n4)cc3)cc2)CC1,binding,,competition with immobilised ligand,1 µM,remaining binding,18%
CC(C)S(=O)(=O)c1ccc2nccc(Nc3ccc4sc(C5CCCC5)nc4c3)c2c1,enzyme activity,inhibitor,,1 µM,activity vs control,101%
C=CC(=O)N1CCC([C@@H]2CCNc3c(C(N)=O)c(-c4ccc(Oc5ccccc5)cc4)nn32)CC1,enzyme activity,inhibitor,,1 µM,inhibition,20%
C1=C/COCc2cc(ccc2OCCN2CCCC2)Nc2nccc(n2)-c2cccc(c2)COC/1,binding,,,0.1 µM,remaining binding,31%
C#Cc1cc(-c2cc(Nc3nc(N[C@@H](C)c4ccc(F)cn4)ncc3Cl)n[nH]2)ccc1C=O,enzyme activity,inhibitor,,0.2 µM,inhibition,18.7%
Cc1cc(O)c(-c2ccc([C@@H](C)CN(C)C)cc2)c2c1[nH]c(=O)c1sccc12,enzyme activity,inhibitor,,0.1 µM,inhibition,0.133%
Cc1ccc(NC(=O)c2ccnc(C(F)(F)F)c2)cc1-c1cc(OCCO)nc(N2CCOCC2)c1,binding,,competition with immobilised ligand,1 µM,remaining binding,95%
CCCCC(=O)Nc1ccc(-c2ccc3ncn(CCC)c(=O)c3c2)cn1,binding,,competition with immobilised ligand,0.5 µM,remaining binding,100%
